The labels stand for the following.
B1: tRNA (parent)
chain: GUUCCGUUGGCGUAAUGGUAACGCGUCUCCCUCCUAAGGAGAAGACUGCGGGUUCGAGUCCCGUACGGAACG

Variants at the floor of the assay were thinned out.

Results on 167 variants are retold here after the RNAGym collection of RNA variant scans (doi:10.1126/science.aae0568).

In this data set the parent is B1. Description: yeast fitness relative to wild type (ratio to wild type); higher = fitter; tRNA-Arg(CCU), competitive growth, 37 C, YPD. In outline: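 A pool of Saccharomyces cerevisiae strains, each with a tRNA-Arg(CCU) gene variant at the native genomic locus, was competed in YPD at 37°C for 24 hours across six parallel replicates. The variants had been chemically synthesised at a 3% per-site mutation rate over 69 sites, and gene amplicons before and after competition were read by 100-nucleotide paired-end sequencing. Darwinian fitness relative to wild type rested on changes in genotype frequencies. Genotypes required ≥ 100 starting reads, and estimates < 0.5 were set to 0.5.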
Take U7C U54C C55G: the yeast fitness amounted to 0.655. For A20G C49U C66U the value was 0.684.

Take C49U G52C: the yeast fitness was 0.547. As for C27A G52U C55A, the figure is at most 0.5; as for C4G C34G A65G, at most 0.5; as for U3C U26G, 0.868. For C24U C29G the value was 0.674; for A20C A57C, 0.601. As for C24U C49G G56C, the figure is at most 0.5. On to U3G G68U, for which the yeast fitness was found to be 0.808.

Take G12A C62U G63A: the yeast fitness is at most 0.5. In the case of A20G G23A U26G, the yeast fitness is at most 0.5. Consider C5U C22U U53C U59G C61G C62U, for which the yeast fitness is at most 0.5. For G17C U19C G68U the value was 0.569.

For C22U C46G, the yeast fitness turned out to be 0.835.

Take G63A A65G: the yeast fitness worked out at 0.889. As for U8A U28A C33A A36U, the figure is 0.541; as for G9A A15G A20U U28C A69U, 0.542.

Regarding U3A C27U A36G, the yeast fitness worked out at 0.594. For C5G U59G the value was 0.62; for C29G C31A C33G G41A A43G C61U, at most 0.5.

On to A14C G52C C55G, for which the yeast fitness worked out at 0.546.

U19A G25C A43U: the yeast fitness worked out at 0.657.

As for C5G A14C C29A C31G U54A A70G, the yeast fitness came out at 0.531. As for C11A U16C G18C A45C A57U U59C, the figure is at most 0.5; as for A57G C62G C66U, 0.596; as for G6C U16C, 0.803. For A20C C22G C34G G44A A65U, the yeast fitness came to 0.569. As for A37G G56A, the figure is 0.825; as for G23C C27A G56A A57U A69U, at most 0.5; as for C5G U16C G67A, at most 0.5. Consider C4G C34A U54C, for which the yeast fitness was found to be 0.54. Take C22A A65C: the yeast fitness is 0.836. For G12A A21G C24G U28G the value was 0.992. For C5A A37U C49U the value was at most 0.5. With A36U A40C A45U C62G G63A, the yeast fitness was at most 0.5. As for U2C A20U G25A C27G G67A, the figure is at most 0.5; as for C11U A15C A21G C24G U28A, at most 0.5; as for C22G A69C A70G, 0.632. For A15C C27G C30U C46A A70U the value was at most 0.5; for G17A A45C G63C C66U, at most 0.5; for A43G G67U, 0.85. Turning to G6A C34A G58C A65C A69C, the yeast fitness is at most 0.5. For A45C A57G A70C the value was 0.764; for U2C A40G A43U A45C A57G A65C, 0.52; for A36U A45G C49A C66U A70G, at most 0.5. As for G9A C22U U53G, the figure is 0.555; as for A14U G50U, 0.601. Turning to C4A C11G U19G A42G, the yeast fitness is at most 0.5. As for G9A A21U C31G G63A C66A, the figure is at most 0.5; as for C5G A20G A36C G63A, at most 0.5; as for C24U C30U C31G A57G, 0.576. As for U3A U13G, the yeast fitness amounted to 0.729.

On to G25A C27G G41C, for which the yeast fitness amounted to 0.671. As for C22U A36C A65U G67C, the figure is at most 0.5. As for G41A U53C, the figure is 0.626. For C11G C46G C62A the value was at most 0.5.

With C30A C62A A70G, the yeast fitness is 0.547. As for A14G C31U C55A, the figure is 0.552; as for C29G C66A, 0.506; as for G9A U19C A69C, 0.834. For C4G G18C U64A the value was at most 0.5.

In the case of C11A A21U A43U, the yeast fitness was at most 0.5. For A21G C31U G52C G68A the value was at most 0.5; for C22U A45G G58C, 0.608. For C5U A14C A45C the value was at most 0.5; for U19C C60A G68C, at most 0.5; for C22G U32G, 0.626. As for C5U C31U G68C, the figure is 0.653. For the variant C22G C49G G68A, the yeast fitness was determined as 0.529. For U2A G17C C46U G67C the value was at most 0.5. As for U7A G23A C29A, the figure is 0.531; as for A14U C24G G41A G44A C61U, at most 0.5; as for C29A C31G G51C C62G, at most 0.5. As for C30G U35A G51C, the figure is 0.628; as for U7C C11U U32C G39C G67C, at most 0.5.

Turning to G6C U26C, the yeast fitness was determined as 0.959.

Take U47A G68A: the yeast fitness turned out to be 0.621. As for C5U G12C U19A, the figure is at most 0.5; as for U2A U26G, 0.821.

With G9C G10C C33U G48C C55G, the yeast fitness was at most 0.5. For C5U U8C C11G A15U A36U G38A C61U A70U the value was 0.564.

C29A C30G G50C A65G: the yeast fitness was at most 0.5. For C11U U19C the value was 0.941. For U7A U64A the value was 0.837; for A14G G39C A70U, 0.717. As for C11U G25C C34A, the figure is 0.557.

Take C31U G63A: the yeast fitness worked out at 1.14. Regarding C29A G68U, the yeast fitness amounted to 0.721. As for C22U C24G U28A A45C G51A A57C C61U, the figure is at most 0.5; as for C5U U16G G58C, 0.576. As for G10C A20G U26C C46U, the figure is at most 0.5.

On to C5A C22G C29G C31G, for which the yeast fitness was 0.627. As for A43G U53A U54C, the figure is at most 0.5; as for G18C G44U, 0.554. As for C11A A36C G56C, the figure is 0.614; as for C24G C61U A69U, 0.516; as for C22G A57U G63C, at most 0.5.

For the variant U13A U28C C33G G38A U64G, the yeast fitness was at most 0.5. For C34U C46A G50C the value was at most 0.5; for A42U A57U C61G, at most 0.5.

With G18C C29U C46U A57G, the yeast fitness stood at 0.636. For U19A U59A C62A the value was at most 0.5. As for G9C A14C G44C A57C, the figure is 0.573; as for C22U C27U A42U A43U U47C, at most 0.5. As for U3A G12A A20C C29G G67A, the figure is at most 0.5. With C29U G51C C55U, the yeast fitness was at most 0.5.

For the variant A36G G48A U53G, the yeast fitness was at most 0.5. In the case of C4G C30G A42U C55U C66A, the yeast fitness was at most 0.5. As for U16C G18A C24G A57C, the figure is at most 0.5; as for G44C C61U, 0.718; as for C5A U7C C34A G41C C60U A70U, at most 0.5. For C5U A14C C34G A37U A40U, the yeast fitness was at most 0.5.

As for C30U G67C, the yeast fitness was determined as 0.864. For C11A C27G C55A C61G the value was at most 0.5; for A20C C60U, 0.742. For C4A C34U G51C A57C the value was at most 0.5. As for A45C G68A, the figure is 0.838; as for U3A G68C, 0.822; as for C5A G17C A70C, at most 0.5. On to C4A G9A U16A A40G C46U, for which the yeast fitness is at most 0.5. Take A69G A70U: the yeast fitness came out at 0.99. For G10C G18C A45C G56C A70C the value was at most 0.5; for C27G C33U G44C C49U, at most 0.5; for A14G G23C C29A, at most 0.5. For A42G G52C A65U the value was at most 0.5; for C27U C31G A43C C49G G52C U59G, at most 0.5; for C11U U54C, 0.844. For U3C U26A C33U C49U the value was at most 0.5. For C5A C11A U59A C60G, the yeast fitness is at most 0.5. As for C34G A40G U53A G68C, the figure is at most 0.5; as for C5G C11G C34U C55U G67C, at most 0.5. For the variant C4G U8C C11G C46U, the yeast fitness was at most 0.5. G38C A43C G51C G56C: the yeast fitness was at most 0.5. As for C22U C24G C55U A65G, the figure is at most 0.5. As for C31G U47A, the figure is 0.847; as for U19G C22U C30U C31U A40U G67A, at most 0.5. For C24A C27G C29G the value was 0.639; for A36C C46A C49U, 0.562; for A20U G48A U64C, 0.589. Consider G23C C61U, for which the yeast fitness came to 0.703. A15U U54C: the yeast fitness amounted to 0.703.

On to U3G C11A C34G A45C, for which the yeast fitness was at most 0.5. For U19C U32C C60A C61A the value was 0.731; for U3A C27U A36G A70U, 0.729; for C29G C33U A65C, 0.554. Consider C11A U16C C34G A65G G67A, for which the yeast fitness is at most 0.5. For G48A C49U the value was 0.97.

Regarding G9C C34G, the yeast fitness amounted to 0.548. As for A15G G52C, the figure is 0.568; as for G17A U26C U53G, 0.566; as for G10A A42G A65G, at most 0.5. For A14U A20G C30G A42C A70G the value was at most 0.5. For A21C C24U A37C G39A C49G the value was at most 0.5; for U3A C46A C66U, 0.734; for U7C C29G G44C C60U, at most 0.5. Take U59C U64A: the yeast fitness came out at 0.677. As for C4A G12C U19C C22U C24G A43U C61A, the figure is at most 0.5. For A42G G63C the value was 0.69. As for C29U C31U U59C C66U A70C, the figure is 0.55; as for U8G C24G G41A C49G C60A C62G A70C, at most 0.5; as for C5U G9C A42G, 0.626.

Consider G12A U19A C29G A43U C55U, for which the yeast fitness was at most 0.5. For U32A C66U the value was 0.834; for U16C C33G C49A C55G G56C, at most 0.5. Consider A20G G25C C61U A65G, for which the yeast fitness was 0.647. For G17A G48C the value was 0.827.
